Source: ChEMBL document CHEMBL1134702, “Arylalkylidene rhodanine with bulky and hydrophobic functional group as selective HCV NS3 protease inhibitor” (Bioorg Med Chem Lett, 2001)

Columns and labels:
[1] = target: NS3 (Hepatitis C virus, UniProt A3EZJ3); assay: Inhibitory activity against hepatitis C virus (HCV) NS3 protease; set-up: species or system Hepacivirus hominis
Procedure, shortened: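 His-tagged HCV NS3 fusion expressed in BL21(DE3) E. coli, purified, quantified by densitometry against BSA. Reaction started with GST-bead 5A5B substrate (3 µg); 37 °C, 15 min or <40% conversion. Cleavage read by SDS-PAGE, Coomassie, densitometry; IC50 determined.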

[2] = target: Plasminogen (Homo sapiens, UniProt P00747); assay: Inhibitory activity against plasmin
Procedure, shortened: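 Fluorogenic casein-substrate protease kit assay using 0.002U plasmin per reaction at 30 °C, stopped within the linear phase of the reaction; IC50 determined.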

NS3, sequence (A3EZJ3 whole entry, the tested form may be a part): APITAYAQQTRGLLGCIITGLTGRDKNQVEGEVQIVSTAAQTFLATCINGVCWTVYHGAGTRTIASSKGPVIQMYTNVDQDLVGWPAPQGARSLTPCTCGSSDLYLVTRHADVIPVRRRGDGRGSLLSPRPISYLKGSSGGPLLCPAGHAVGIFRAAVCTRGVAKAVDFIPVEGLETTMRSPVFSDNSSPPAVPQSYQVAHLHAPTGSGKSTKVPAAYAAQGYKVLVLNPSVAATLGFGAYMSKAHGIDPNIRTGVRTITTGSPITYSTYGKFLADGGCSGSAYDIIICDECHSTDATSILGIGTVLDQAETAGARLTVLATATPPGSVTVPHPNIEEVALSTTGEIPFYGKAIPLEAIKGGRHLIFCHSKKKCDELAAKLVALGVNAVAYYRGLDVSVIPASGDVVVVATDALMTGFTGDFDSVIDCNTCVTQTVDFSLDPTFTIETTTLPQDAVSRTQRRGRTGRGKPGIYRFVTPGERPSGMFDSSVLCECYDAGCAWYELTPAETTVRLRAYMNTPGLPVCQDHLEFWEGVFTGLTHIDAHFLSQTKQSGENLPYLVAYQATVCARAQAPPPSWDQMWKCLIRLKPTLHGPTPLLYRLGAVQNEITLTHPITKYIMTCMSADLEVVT
Plasminogen, sequence (P00747 97-580 limits assumed): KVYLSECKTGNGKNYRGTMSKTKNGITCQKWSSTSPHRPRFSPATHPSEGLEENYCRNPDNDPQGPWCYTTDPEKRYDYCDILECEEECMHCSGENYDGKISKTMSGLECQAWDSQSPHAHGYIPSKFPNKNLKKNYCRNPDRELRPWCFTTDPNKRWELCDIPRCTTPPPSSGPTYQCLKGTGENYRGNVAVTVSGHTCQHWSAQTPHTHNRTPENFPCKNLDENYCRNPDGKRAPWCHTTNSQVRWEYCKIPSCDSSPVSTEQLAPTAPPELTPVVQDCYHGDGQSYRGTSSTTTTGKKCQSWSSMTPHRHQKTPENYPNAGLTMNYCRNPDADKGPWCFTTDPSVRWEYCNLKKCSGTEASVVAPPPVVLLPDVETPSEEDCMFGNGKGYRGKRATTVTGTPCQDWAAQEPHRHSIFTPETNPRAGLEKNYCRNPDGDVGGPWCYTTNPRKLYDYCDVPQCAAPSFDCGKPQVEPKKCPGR
Plasminogen, sequence (P00747 581-810 limits assumed): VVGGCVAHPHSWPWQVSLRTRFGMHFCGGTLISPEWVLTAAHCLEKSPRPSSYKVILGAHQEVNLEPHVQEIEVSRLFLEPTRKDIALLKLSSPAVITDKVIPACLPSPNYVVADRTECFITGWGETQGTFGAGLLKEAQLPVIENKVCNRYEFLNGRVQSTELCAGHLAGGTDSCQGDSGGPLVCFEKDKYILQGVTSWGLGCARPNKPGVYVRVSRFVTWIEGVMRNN

| Structure (SMILES) | IC50 [1] [µM] | IC50 [2] [µM] |
| --- | --- | --- |
| C=CCN1C(=O)/C(=C/c2cc3c(cc2[N+](=O)[O-])OCO3)SC1=S | 40 | < 1 |
| CCOC(=O)CN1C(=O)/C(=C(\C)c2cccc(OC(=O)N[C@@H](CC(C)C)C(=O)N(CCN(Cc3ccc(C(=O)OC)cc3)Cc3ccc(C(=O)OC)cc3)Cc3ccc(Cl)cc3)c2)SC1=S | 16 | 20 |
| COC(=O)CN1C(=O)/C(=C/c2cc3c(cc2[N+](=O)[O-])OCO3)SC1=S | 71 | < 1 |

Continued, values first:

| IC50 [1] [µM] | IC50 [2] [µM] | Structure (SMILES) |
| --- | --- | --- |
| 64 | 13 | O=C(O)CN1C(=O)/C(=C/c2cc([N+](=O)[O-])ccc2F)SC1=S |
| 15 | 20 | CCOC(=O)CN1C(=O)/C(=C(\C)c2cccc(NS(=O)(=O)c3ccc(-c4ccc(S(=O)(=O)NCCNC(=O)OC(C)(C)C)cc4)cc3)c2)SC1=S |
| 20 | 7 | C/C(=C1/SC(=S)N(CC(=O)O)C1=O)c1ccc(-c2ccccc2)cc1 |
